In ChEMBL document CHEMBL4261642, “Design, synthesis, and ex vivo evaluation of a selective inhibitor for retinaldehyde dehydrogenase enzymes” (Bioorg Med Chem, 2018) one finds Vmax and Km data, which are given here for two proteins.

Common to all, as to details: Gallus gallus
Compound in series [1]: CC1=C(/C=C/C(C)=C/C=C/C(C)=C/C(=O)C(Cl)Cl)C(C)(C)CCC1
The series is described as follows: Inhibition of N-terminal His6-tagged recombinant chick RALDH1 expressed in Escherichia coli BL21(DE3) cells at 1000 nM using RAL as substrate assessed as Vmax preincubated for 20 mins followed by substrate addition and measured after 30 mins in presence of NADH by fluorescence assay (reference value: 54.77 +/- 7.58 pmol/microM/min).

Compound in series [2]: CC1=C(/C=C/C(C)=C/C=C/C(C)=C/C(=O)C(Cl)Cl)C(C)(C)CCC1
As to the kind of experiment: Inhibition of N-terminal His6-tagged recombinant chick RALDH1 expressed in Escherichia coli BL21(DE3) cells at 500 nM using RAL as substrate assessed as Vmax preincubated for 20 mins followed by substrate addition and measured after 30 mins in presence of NADH by fluorescence assay (reference value: 54.77 +/- 7.58 pmol/microM/min).

Compound in series [3]: CC1=C(/C=C/C(C)=C/C=C/C(C)=C/C(=O)C(Cl)Cl)C(C)(C)CCC1
The series is described as follows: Inhibition of N-terminal His6-tagged recombinant chick RALDH1 expressed in Escherichia coli BL21(DE3) cells at 100 nM using RAL as substrate assessed as Km preincubated for 20 mins followed by substrate addition and measured after 30 mins in presence of NADH by fluorescence assay (reference value: 67.09 +/- 25.06 microM).

Compound in series [4]: CC1=C(/C=C/C(C)=C/C=C/C(C)=C/C(=O)C(Cl)Cl)C(C)(C)CCC1
As to the kind of experiment: Inhibition of N-terminal His6-tagged recombinant chick RALDH1 expressed in Escherichia coli BL21(DE3) cells at 100 nM using RAL as substrate assessed as Vmax preincubated for 20 mins followed by substrate addition and measured after 30 mins in presence of NADH by fluorescence assay (reference value: 54.77 +/- 7.58 pmol/microM/min).

Compound in series [5]: CC1=C(/C=C/C(C)=C/C=C/C(C)=C/C(=O)C(Cl)Cl)C(C)(C)CCC1
The series is described as follows: Inhibition of N-terminal His6-tagged recombinant chick RALDH1 expressed in Escherichia coli BL21(DE3) cells at 500 nM using RAL as substrate assessed as Km preincubated for 20 mins followed by substrate addition and measured after 30 mins in presence of NADH by fluorescence assay (reference value: 67.09 +/- 25.06 microM).

Compound in series [6]: CC1=C(/C=C/C(C)=C/C=C/C(C)=C/C(=O)C(Cl)Cl)C(C)(C)CCC1
The series is described as follows: Inhibition of N-terminal His6-tagged recombinant chick RALDH1 expressed in Escherichia coli BL21(DE3) cells at 1000 nM using RAL as substrate assessed as Km preincubated for 20 mins followed by substrate addition and measured after 30 mins in presence of NADH by fluorescence assay (reference value: 67.09 +/- 25.06 microM).

Compound in series [7]: CC1=C(/C=C/C(C)=C/C=C/C(C)=C/C(=O)C(Cl)Cl)C(C)(C)CCC1
The series is described as follows: Inhibition of N-terminal His6-tagged recombinant chick RALDH2 expressed in Escherichia coli BL21(DE3) cells at 150 nM using RAL as substrate assessed as Km preincubated for 20 mins followed by substrate addition and measured after 30 mins in presence of NADH by fluorescence assay (reference value: 82.12 +/- 28.41 microM).

Compound in series [8]: CC1=C(/C=C/C(C)=C/C=C/C(C)=C/C(=O)C(Cl)Cl)C(C)(C)CCC1
As to the kind of experiment: Inhibition of N-terminal His6-tagged recombinant chick RALDH2 expressed in Escherichia coli BL21(DE3) cells at 250 nM using RAL as substrate assessed as Km preincubated for 20 mins followed by substrate addition and measured after 30 mins in presence of NADH by fluorescence assay (reference value: 82.12 +/- 28.41 microM).

Compound in series [9]: CC1=C(/C=C/C(C)=C/C=C/C(C)=C/C(=O)C(Cl)Cl)C(C)(C)CCC1
As to the kind of experiment: Inhibition of N-terminal His6-tagged recombinant chick RALDH2 expressed in Escherichia coli BL21(DE3) cells at 200 nM using RAL as substrate assessed as Km preincubated for 20 mins followed by substrate addition and measured after 30 mins in presence of NADH by fluorescence assay (reference value: 82.12 +/- 28.41 microM).

Compound in series [10]: CC1=C(/C=C/C(C)=C/C=C/C(C)=C/C(=O)C(Cl)Cl)C(C)(C)CCC1
As to the kind of experiment: Inhibition of N-terminal His6-tagged recombinant chick RALDH2 expressed in Escherichia coli BL21(DE3) cells at 200 nM using RAL as substrate assessed as Vmax preincubated for 20 mins followed by substrate addition and measured after 30 mins in presence of NADH by fluorescence assay (reference value: 1665 +/- 239.28 pmol/microM/min).

Compound in series [11]: CC1=C(/C=C/C(C)=C/C=C/C(C)=C/C(=O)C(Cl)Cl)C(C)(C)CCC1
The series is described as follows: Inhibition of N-terminal His6-tagged recombinant chick RALDH2 expressed in Escherichia coli BL21(DE3) cells at 250 nM using RAL as substrate assessed as Vmax preincubated for 20 mins followed by substrate addition and measured after 30 mins in presence of NADH by fluorescence assay (reference value: 1665 +/- 239.28 pmol/microM/min).

Compound in series [12]: CC1=C(/C=C/C(C)=C/C=C/C(C)=C/C(=O)C(Cl)Cl)C(C)(C)CCC1
The series is described as follows: Inhibition of N-terminal His6-tagged recombinant chick RALDH2 expressed in Escherichia coli BL21(DE3) cells at 100 nM using RAL as substrate assessed as Vmax preincubated for 20 mins followed by substrate addition and measured after 30 mins in presence of NADH by fluorescence assay (reference value: 1665 +/- 239.28 pmol/microM/min).

Compound in series [13]: CC1=C(/C=C/C(C)=C/C=C/C(C)=C/C(=O)C(Cl)Cl)C(C)(C)CCC1
The series is described as follows: Inhibition of N-terminal His6-tagged recombinant chick RALDH2 expressed in Escherichia coli BL21(DE3) cells at 50 nM using RAL as substrate assessed as Vmax preincubated for 20 mins followed by substrate addition and measured after 30 mins in presence of NADH by fluorescence assay (reference value: 1665 +/- 239.28 pmol/microM/min).

Compound in series [14]: CC1=C(/C=C/C(C)=C/C=C/C(C)=C/C(=O)C(Cl)Cl)C(C)(C)CCC1
As to the kind of experiment: Inhibition of N-terminal His6-tagged recombinant chick RALDH2 expressed in Escherichia coli BL21(DE3) cells at 100 nM using RAL as substrate assessed as Km preincubated for 20 mins followed by substrate addition and measured after 30 mins in presence of NADH by fluorescence assay (reference value: 82.12 +/- 28.41 microM).

Compound in series [15]: CC1=C(/C=C/C(C)=C/C=C/C(C)=C/C(=O)C(Cl)Cl)C(C)(C)CCC1
As to the kind of experiment: Inhibition of N-terminal His6-tagged recombinant chick RALDH2 expressed in Escherichia coli BL21(DE3) cells at 50 nM using RAL as substrate assessed as Km preincubated for 20 mins followed by substrate addition and measured after 30 mins in presence of NADH by fluorescence assay (reference value: 82.12 +/- 28.41 microM).

Compound in series [16]: CC1=C(/C=C/C(C)=C/C=C/C(C)=C/C(=O)C(Cl)Cl)C(C)(C)CCC1
The series is described as follows: Inhibition of N-terminal His6-tagged recombinant chick RALDH2 expressed in Escherichia coli BL21(DE3) cells at 150 nM using RAL as substrate assessed as Vmax at enzyme concentrations of 183 to 365 nM measured after 30 mins in presence of NADH by fluorescence assay. An outline of the steps:
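Chick RALDH2 at 46–365 nM pre-incubated 20 min with a fixed 150 nM inhibitor. NADH synthesis then started with 250 μM retinaldehyde and 4 mM NAD+, 30 min at 37°C, read fluorimetrically. Vmax plotted against enzyme concentration.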

Compound in series [17]: CC1=C(/C=C/C(C)=C/C=C/C(C)=C/C(=O)C(Cl)Cl)C(C)(C)CCC1
The series is described as follows: Inhibition of N-terminal His6-tagged recombinant chick RALDH2 expressed in Escherichia coli BL21(DE3) cells at 150 nM using RAL as substrate assessed as Vmax preincubated for 20 mins followed by substrate addition and measured after 30 mins in presence of NADH by fluorescence assay (reference value: 1665 +/- 239.28 pmol/microM/min).

B1: Aldehyde dehydrogenase 1A1 (Gallus gallus), P27463 (protein)
chain: MKKQGSPSNPAPVLPALPEPLKDLKIKYTKIFINNEWHDSVSGKKFEVFNPANEEKICEVAEGDKADIDKAVKAARKAFELGSPWRTMDASERGRLLNKLADLVERDRLTLATMEAIDGGKLFSTAYLMDLGACIKTIRYCAGWADKIHGRTVPMDGNFFTFTRHEPVGVCGQIIPWNFPLVMFIWKIAPALCCGNTVVVKPAEQTPLSALYMGSLIKEAGFPPGVVNIVPGFGPTAGAAISHHMDIDKVSFTGSTEVGKLIKEAAGKTNLKRVTLELGGKSPNIIFADADLDEAAEFAHIGLFYHQGQCCIAGSRIFVEEPIYDEFVRRSIERAKKYTLGDPLLPGVQQGPQIDKEQFQKILDLIESGKKEGAKLECGGGPWGNKGYFIQPTVFSNVTDDMRIAKEEIFGPVQQIMKFKTIDEVIKRANNTTYGLAAAVFTKDIDKALTFASALQAGTVWVNCYSAFSAQCPFGGFKMSGNGRELGEYGLQEYTEVKTVTIKIPQKNS
In general, Km refers to the substrate concentration at which the rate is half of its maximum. As to B1, the results for the Vmax in [1], in [2] and in series [4] were 25.7 pmol/µM/min, 33.8 pmol/µM/min and 50.1 pmol/µM/min, respectively. Further, the Km in series [3] was 62.2 µM; in series [5], 32.9 µM; in series [6], 22.8 µM.

B2: Retinal dehydrogenase 2 (Gallus gallus), O93344 (protein)
chain: MTSSKIEMPGEVKADPAALMASLHLLPSPTLNLEIKHTKIFINNEWQNSESGRVFPVYNPATGEQICEIQEADKVDTDKAVRAARLAFSLGSVWRRMDASERGQLLDKLADLVERDRAVLATMESLNSGKPFLQAFYVDLQGVIKTLRYYAGWADKIHGMTIPVDGDYFTFTRHEPIGVCGQIIPWNFPLLMFAWKIAPALCCGNTVVIKPAEQTPLSALYMGALIKEAGFPPGVVNILPGFGPIVGAAIASHVGIDKIAFTGSTEVGKLIQEAAGRSNLKRVTLELGGKSPNIIFADADLDYAVEQAHQGVFFNQGQCCTAGSRIYVEESIYEEFVRRSVERAKRRVVGSPFDPTTEQGPQIDKKQYNKILELIQSGITEGAKLECGGKGLGRKGFFIEPTVFSNVTDDMRIAKEEIFGPVQEILRFKTVDEVIERANNSDFGLVAAVFTNDINKALTVSSAMQAGTVWINCYNALNAQSPFGGFKMSGNGREMGESGLREYSEVKTVTIKIPQKNS
For the protein B2, the Km in series [7] was 22.7 µM; in series [8] it was 14.9 µM; in [9], 18.3 µM; in series [14], 47.2 µM; in series [15], 80.7 µM. Besides, the Vmax was 666 pmol/µM/min in series [10]; 503 pmol/µM/min in series [11]; 1150 pmol/µM/min in series [12]; 1560 pmol/µM/min in series [13]; 0.5 to 3.01 µM/min in series [16]; 867 pmol/µM/min in [17].
